Entries after “also recorded” stand apart in the source; their conditions may differ. Like-named read-outs stand apart in the source and are kept apart here.
How the values were obtained:
[1] = tested on: GFP-labeled iPSC-derived human neurons; assay type: cell-based
[2] = tested on: iPSC-derived human cortical glutamatergic neurons; assay type: cell-based
[3] = tested on: iPSC-derived human spinal motor neurons; assay type: cell-based
[4] = tested on: LUHMES; settings: NeuriTox test, IC50 (viability/neurite area) ratio ≥4; ref Delp et al., 2018; cited from earlier work
[5] = tested on: PeriTox test cells; settings: IC50 (viability/neurite area) ratio ≥3, ref Delp et al., 2018; cited from earlier work
[6] = tested on: iPSC-derived human spinal motor neurons; experiment: Cell viability / cytotoxicity; assay type: cell-based
Procedure, shortened: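 GFP-expressing iPSC-derived motor neurons were seeded at 800 cells/well on PDL-coated 1536-well plates and grown 40 h at 37 °C. Test compound was then added at 11 concentrations (1.56 nM–92 μM, 1:3) and exposed 24 and 48 h. Cells were counted as number of objects from GFP high-content images (488/530 nm, 20×, four fields/well). Values were normalized to 46 μM rotenone (−100%) and 0.46% DMSO (0%), in triplicate.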

[7] = cortical and/or motor neurons, not specified, 24 or 48 hours, up to 92 μM
[8] = cortical neurons, active at either 24 or 48 hours, 1.56 nM to 92 μM
[9] = motor neurons, active at either 24 or 48 hours, 1.56 nM to 92 μM
[10] = cortical neurons, 24 hours of treatment
[11] = cortical neurons, 48 hours of treatment

Compound: C[C@]12CC[C@@H]3c4ccc(O)cc4CC[C@H]3[C@@H]1CC[C@@H]2O [estradiol]
- neurite outgrowth inhibition in this study (activity call) [1, 7]: inhibit neurite outgrowth

Compound: C=C(C)[C@H]1Cc2c(ccc3c2O[C@@H]2COc4cc(OC)c(OC)cc4[C@@H]2C3=O)O1 [rotenone]
- neurite outgrowth inhibition (activity call) [2, 8]: inhibited neurite outgrowth in a concentration dependent manner
- neurite outgrowth inhibition (activity call) [3, 9]: inhibited neurite outgrowth in a concentration dependent manner
- selective effect on neurite outgrowth [4]: selective effects

Compound: [CH3][Hg][Cl] [methyl mercuric (II) chloride]
- neurite outgrowth inhibition (activity call) [2, 8]: inhibited
- neurite outgrowth inhibition (activity call) [3, 9]: inhibited

Compound: CC(C)(c1ccc(O)cc1)c1ccc(O)cc1 [bisphenol A]
- neurite outgrowth inhibition (activity call) [2, 10]: not active
- neurite outgrowth inhibition (activity call) [2, 11]: active; also recorded: inhibitory effects

Compound: CC(C)[C@@H]1NC(=O)[C@H](C)OC(=O)[C@@H](C(C)C)NC(=O)[C@@H](C(C)C)OC(=O)[C@H](C(C)C)NC(=O)[C@H](C)OC(=O)[C@@H](C(C)C)NC(=O)[C@@H](C(C)C)OC(=O)[C@H](C(C)C)NC(=O)[C@H](C)OC(=O)[C@@H](C(C)C)NC(=O)[C@@H](C(C)C)OC1=O [Valinomycin]
- selective effect on neurite outgrowth [5]: selective effects
- selective effect on neurite outgrowth [4]: selective effects
- selective effect on neurite outgrowth in this study ([1]; neuron type not specified): selective effects

Compound: CC(=O)[O-].CC(=O)[O-].O.O.O.[Pb+2] [lead (II) acetate trihydrate]
- neurite outgrowth inhibition in this study (activity call) [1, 7]: inhibit neurite outgrowth

Compound: Brc1ccc(Oc2ccc(Br)cc2Br)c(Br)c1 [2,2′,4,4′-tetrabromodiphenyl ether]
- neurite outgrowth inhibition (activity call) [2, 8]: only affected neurite outgrowth in motor neurons
- neurite outgrowth inhibition (activity call) [3, 9]: affected
- neurite outgrowth inhibition (activity call) ([3]; motor neurons, active at either 24 or 48 hours, 1.56 nM to 92 μM, listed as 2,2’,4,4’-tetrabromodiphenyl ether): inhibited

Compound: Oc1ccc(C(c2ccc(O)cc2)(C(F)(F)F)C(F)(F)F)cc1 [bisphenol AF]
- neurite outgrowth inhibition (activity call) [2, 8]: inhibitory effects; also recorded: inhibited
- neurite outgrowth inhibition in this study (activity call) [1, 7]: inhibit neurite outgrowth

Compound: CC(C)(c1cc(Br)c(O)c(Br)c1)c1cc(Br)c(O)c(Br)c1 [3,3’,5,5’-tetrabromobisphenol A]
- neurite outgrowth inhibition (activity call) [2, 8]: inhibited

Compound: c1ccc2c(c1)-c1cccc3c1c-2cc1ccccc13 [benzo (b) fluoranthene]
- neurite outgrowth inhibition (activity call) [2]: active

Compound: CCCCC(CC)COP(=O)(Oc1ccccc1)Oc1ccccc1 (stereo not drawn) [ethylhexyl diphenyl phosphate, 2-ethylhexyl diphenyl phosphate]
- neurite outgrowth inhibition (activity call) [2, 10]: active

Compound: c1ccc2cc3ccccc3cc2c1 [anthracene]
- neurite outgrowth inhibition (activity call) [2, 8]: only affected neurite outgrowth in motor neurons
- neurite outgrowth inhibition (activity call) [3, 9]: affected

Compound: CC1(C)[C@H](C(=O)O[C@H](C#N)c2cccc(Oc3ccccc3)c2)[C@@H]1C=C(Br)Br [deltamethrin]
- neurite outgrowth inhibition (activity call) [2, 10]: not active
- neurite outgrowth inhibition (activity call) [2, 11]: active; also recorded: inhibitory effects

Compound: COc1cc2c(c(OC)c1OC)-c1ccc(OC)c(=O)cc1[C@@H](NC(C)=O)CC2 [Colchicine]
- neurite outgrowth inhibition (activity call) [2, 8]: inhibited
- neurite outgrowth inhibition (activity call) [3, 9]: inhibited

Compound: CCC1(c2ccccc2)C(=O)NC(=O)NC1=O [phenobarbital]
- neurite outgrowth inhibition in this study (activity call) [1, 7]: not be active

Compound: O=C1O[C@H]([C@@H](O)CO)C(O)=C1O [L-ascorbic acid]
- cytotoxicity [6]: cytotoxic
- neurite outgrowth inhibition in this study (activity call) [1, 7]: inhibitor of neurite outgrowth

Compound: CCOP(=S)(OCC)Oc1ccc([N+](=O)[O-])cc1 [parathion]
- neurite outgrowth inhibition (activity call) [2, 8]: inhibitory effects; also recorded: inhibited

Compound: CN(C)c1ccc(C(=N)c2ccc(N(C)C)cc2)cc1.Cl [auramine O]
- neurite outgrowth inhibition in this study (activity call) [1, 7]: inhibit neurite outgrowth

Compound: CCCCCC [N-hexane, n-hexane]
- neurite outgrowth inhibition in this study (activity call) [1]: not have been active

Compound: Cn1c(=O)c2c(ncn2C)n(C)c1=O [caffeine]
- neurite outgrowth inhibition (activity call) [2]: only affected neurite outgrowth in motor neurons
- neurite outgrowth inhibition (activity call) [3]: inhibited; also recorded: affected
- neurite outgrowth inhibition in this study (activity call) [1, 7]: inhibit neurite outgrowth

Compound: CC/C(=C(/CC)c1ccc(O)cc1)c1ccc(O)cc1 [Diethylstilbestrol]
- selective effect on neurite outgrowth [4]: selective effects

Compound: CCCCC(CC)COC(=O)c1cc(Br)c(Br)c(Br)c1Br (stereo not drawn) [2-ethylhexyl-2,3,4,5-tetrabromobenzoate]
- neurite outgrowth inhibition in this study (activity call) [1, 7]: inhibit neurite outgrowth

Compound: CC(C)(C)C(O)(CCc1ccc(Cl)cc1)Cn1cncn1 (stereo not drawn) [tebuconazole]
- neurite outgrowth inhibition (activity call) [2, 10]: not active
- neurite outgrowth inhibition (activity call) [2, 11]: active; also recorded: inhibitory effects

— publication PMC9444042 (Neurotoxicology, 2021)
